Activity calls are given as the source filed them. No cut-off for these calls is given here.
Columns and labels:
BaF3 [1] = assay: Inhibition of EGFR-C797S/T790M/del19 mutant in mouse BaF3 cells assessed as reduction in ERK phosphorylation incubated for 6 hrs by Western blotting analysis; type: cell-based
PC-9 [2] = assay: Anti-tumor activity against EGFR T790M/del19 mutant expressing gefitinib-resistant human PC-9 cells xenografted in Balb-c nu/nu mouse assessed as growth inhibition at 75 mg/kg, po administered for 42 days and measured for 3 times per week in presence of cetuximab; type: functional, organism-based; settings: time 42.0 day
BaF3 [3] = assay: Inhibition of EGFR-C797S/T790M/L858R mutant in mouse BaF3 cells assessed as inhibition of S6 phosphorylation at 10 to 1000 nM incubated for 6 hrs by Western blotting analysis; type: cell-based; settings: dose 10-1000 nM
Procedure, shortened: (§1)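 Ba/F3 cells expressing EGFR-L858R-series mutants treated with inhibitors for 6 h. SDS lysates quantified by BCA, run on SDS-PAGE and blotted to PVDF. Probed for phospho-EGFR (Tyr1068), total EGFR and downstream phospho-proteins.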

[4] = Toxicity against Balb-c nu/nu mouse xenografted with human PC-9 cells expressing EGFR-C797S/T790M/del19 mutant assessed as change in body weight at 75 mg/kg, po administered for 60 days and measured twice weekly in presence of panitumumab; type: organism-based; settings: in vivo, 1440 h, time 60 day
Procedure, shortened: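 Mice bearing subcutaneous PC9 triple-mutant tumours in Balb-c nu/nu hosts were randomized at ~200 mm³. […] Body weights were taken twice weekly, N=6 per group.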

BaF3 [5] = assay: Inhibition of EGFR-C797S/T790M/L858R mutant expressed in mouse BaF3 cells assessed as inhibition of ERK phosphorylation at 10 to 1000 nM incubated for 6 hrs by Western blotting analysis; type: cell-based; settings: dose 10-1000 nM; procedure, shortened: as §1
PC-9 [6] = settings: Homo sapiens, dose 75.0 mg/kg, route po, time 60.0 day
[7] = test system: Epidermal growth factor receptor (Homo sapiens), P00533 [UNDEFINED MUTATION]; settings: PC-9, dose 10-1000 nM
Epidermal growth factor receptor (Homo sapiens), P00533 [UNDEFINED MUTATION], sequence (P00533 whole entry, looked up, stated change not applied): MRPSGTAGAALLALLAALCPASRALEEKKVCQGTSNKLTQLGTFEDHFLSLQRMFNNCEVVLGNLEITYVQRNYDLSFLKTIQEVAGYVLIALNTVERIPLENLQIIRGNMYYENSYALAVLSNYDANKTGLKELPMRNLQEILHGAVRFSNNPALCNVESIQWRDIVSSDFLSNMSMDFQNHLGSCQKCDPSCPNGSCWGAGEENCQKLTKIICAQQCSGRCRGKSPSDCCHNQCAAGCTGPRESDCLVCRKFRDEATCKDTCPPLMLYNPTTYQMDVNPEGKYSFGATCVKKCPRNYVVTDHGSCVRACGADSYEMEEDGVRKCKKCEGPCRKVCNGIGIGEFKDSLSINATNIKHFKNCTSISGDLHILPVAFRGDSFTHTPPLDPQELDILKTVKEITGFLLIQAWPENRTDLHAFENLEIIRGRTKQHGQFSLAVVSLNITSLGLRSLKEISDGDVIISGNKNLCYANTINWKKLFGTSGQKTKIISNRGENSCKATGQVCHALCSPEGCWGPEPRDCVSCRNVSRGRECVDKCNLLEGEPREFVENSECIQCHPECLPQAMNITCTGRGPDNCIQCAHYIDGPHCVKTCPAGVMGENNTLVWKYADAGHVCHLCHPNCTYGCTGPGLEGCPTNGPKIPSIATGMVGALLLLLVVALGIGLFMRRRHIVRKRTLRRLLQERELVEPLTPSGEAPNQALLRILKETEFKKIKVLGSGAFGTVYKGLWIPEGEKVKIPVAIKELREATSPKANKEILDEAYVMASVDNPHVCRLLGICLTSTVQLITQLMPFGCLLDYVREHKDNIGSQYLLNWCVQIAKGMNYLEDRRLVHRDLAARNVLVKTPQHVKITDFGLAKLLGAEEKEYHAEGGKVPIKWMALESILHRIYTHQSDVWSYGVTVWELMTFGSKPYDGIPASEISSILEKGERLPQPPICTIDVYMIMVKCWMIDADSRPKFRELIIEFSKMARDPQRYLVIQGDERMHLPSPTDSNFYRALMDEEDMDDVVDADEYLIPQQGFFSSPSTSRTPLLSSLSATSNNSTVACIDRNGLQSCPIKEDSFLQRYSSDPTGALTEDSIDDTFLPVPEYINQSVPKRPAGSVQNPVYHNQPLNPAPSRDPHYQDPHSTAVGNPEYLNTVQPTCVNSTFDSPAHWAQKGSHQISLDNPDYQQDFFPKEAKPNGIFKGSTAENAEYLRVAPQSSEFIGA

[8] = molecular target: Epidermal growth factor receptor (Homo sapiens) (UniProt P00533); settings: dose 0.01-10000 nM, time 10.0 min
Epidermal growth factor receptor (Homo sapiens), sequence (P00533 whole entry): as the sequence (P00533 whole entry, looked up, stated change not applied) above

[9] = Toxicity against SCID-beige mouse xenografted with human MGH121 cells expressing EGFR-C797S/T790M/del19 mutant assessed as change in body weight at 75 mg/kg, po administered for 40 days and measured twice weekly in presence of cetuximab; type: organism-based; settings: in vivo, 960 h, time 40 day
Procedure, shortened: (§2)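 SCID-beige mice with subcutaneous MGH121-res2 implants were randomized to vehicle or treatment at a mean tumour volume of ~200 mm³. […] Body weight was measured twice weekly, N=6 per group.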

[10] = test system: Epidermal growth factor receptor (Homo sapiens), P00533 [UNDEFINED MUTATION]; settings: PC-9, dose 10-1000 nM; remark: listed apart in the source
[11] = test system: Epidermal growth factor receptor (Homo sapiens), P00533 [UNDEFINED MUTATION]; settings: PC-9, dose 10-1000 nM; remark: listed apart in the source
BaF3 [12] = assay: Inhibition of EGFR-T790M/del19 mutant in mouse BaF3 cells assessed as inhibition of Akt phosphorylation at 10 to 1000 nM incubated for 6 hrs by Western blotting analysis; type: cell-based; settings: dose 10-1000 nM
Procedure, shortened: (§3)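 Ba/F3 cells carrying the stated EGFR mutant were made IL-3-independent after 1 week of 7 µM blasticidin selection. They were grown in low-glucose DMEM with 10% FBS and exposed to inhibitor for 6 h. Cells were washed in cold PBS, lysed in SDS buffer (100 mM Tris, 1% SDS, 10% glycerol) and boiled 5 min. Protein was measured by BCA, run on SDS-PAGE, transferred to PVDF, blocked in 5% BSA or milk/TBS-T, and immunoblotted.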

[13] = test system: Epidermal growth factor receptor (Homo sapiens), P00533 [UNDEFINED MUTATION]; settings: PC-9, dose 500.0 nM, time 48.0 hrs
PC-9 [14] = assay: Inhibition of EGFR T790M/del19 mutant in human PC-9 cells assessed as reduction in ERK phosphorylation at 10 to 1000 nM by Western blotting analysis; type: cell-based; settings: dose 10-1000 nM
BaF3 [15] = assay: Inhibition of EGFR-C797S/T790M/L858R mutant expressed in mouse BaF3 cells assessed as inhibition of Akt phosphorylation at 10 to 1000 nM incubated for 6 hrs by Western blotting analysis; type: cell-based; settings: dose 10-1000 nM; procedure, shortened: as §1
BaF3 [16] = type: cell-based; settings: Mus musculus, dose 10-1000 nM, time 6.0 hrs
BaF3 [17] = assay: Inhibition of EGFR-del19 mutant in mouse BaF3 cells assessed as inhibition of Akt phosphorylation at 10 to 1000 nM incubated for 6 hrs by Western blotting analysis; type: cell-based; settings: dose 10-1000 nM; procedure, shortened: as §3
PC-9 [18] = settings: Homo sapiens, dose 75.0 mg/kg, route po, time 60.0 day; remark: listed apart in the source
[19] = Toxicity against SCID-beige mouse xenografted with human MGH121 cells expressing EGFR-C797S/T790M/del19 mutant assessed as change in body weight at 75 mg/kg, po administered for 40 days and measured twice weekly; type: organism-based; settings: in vivo, 960 h, time 40 day; procedure, shortened: as §2
BaF3 [20] = assay: Inhibition of EGFR-C797S/T790M/del19 mutant in mouse BaF3 cells assessed as reduction in EGFR phosphorylation incubated for 6 hrs by Western blotting analysis; type: cell-based
BaF3 [21] = assay: Inhibition of EGFR-C797S/T790M/del19 mutant in mouse BaF3 cells assessed as reduction in Akt phosphorylation incubated for 6 hrs by Western blotting analysis; type: cell-based
[22] = test system: Epidermal growth factor receptor (Homo sapiens), P00533 [UNDEFINED MUTATION]; settings: PC-9, dose 10-1000 nM; remark: listed apart in the source
[23] = test system: Epidermal growth factor receptor (Homo sapiens), P00533 [UNDEFINED MUTATION]; settings: PC-9, dose 500.0 nM, time 48.0 hrs; remark: listed apart in the source
NCI-H460 = assay: Anticancer activity against KRAS-mutated human NCI-H460 cells assessed as reduction in cell viability at 1 to 10000 nM incubated for 72 hrs by CellTiter-Glo assay; type: functional, cell-based; settings: dose 1-10000 nM
[24] = test system: Epidermal growth factor receptor (Homo sapiens), P00533 [UNDEFINED MUTATION]; settings: MGH121, dose 10-1000 nM
PC-9 [25] = assay: Anti-tumor activity against human PC-9 cells expressing EGFR-C797S/T790M/del19 mutant xenografted in Balb-c nu/nu mouse assessed as prolonged survival at 75 mg/kg, po administered for 60 days and measured twice weekly in presence of cetuximab; type: functional, organism-based; settings: time 60.0 day
Procedure, shortened: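 PC9 EGFR-C797S/T790M/del19 xenografts in Balb-c nu/nu mice, randomized at ~200 mm³. […] Tumour volume 0.5×length×width² and body weight measured twice weekly. Survival shown by Kaplan-Meier curve. N = 6. Mann-Whitney U test on tumour volume at day 23.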

BaF3 [26] = assay: Inhibition of EGFR-C797S/T790M/del19 mutant in mouse BaF3 cells assessed as reduction in S6 phosphorylation incubated for 6 hrs by Western blotting analysis; type: cell-based; procedure, shortened: as §3
BaF3 [27] = type: cell-based; settings: Mus musculus, dose 10-1000 nM, time 6.0 hrs; remark: listed apart in the source
PC-9 [28] = settings: Homo sapiens, dose 75.0 mg/kg, route po, time 60.0 day; remark: listed apart in the source

- inhibition [7]: Active
- inhibition [8]: Dose-Dependent Effect
- inhibition [10]: Active
- inhibition [11]: Active
- inhibition [13]: Active
- inhibition [22]: Active
- inhibition [23]: Active
- inhibition [24]: Active
SMILES: COc1cc(N2CCC(N3CCN(C)CC3)CC2)ccc1Nc1ncc(Cl)c(Nc2ccccc2P(C)(C)=O)n1 [BRIGATINIB]
- inhibition (BaF3 [1]): Dose-Dependent Effect
- Activity (PC-9 [2]): Active
- inhibition (BaF3 [3]): Active
- Activity [4]: Non-Toxic
- inhibition (BaF3 [5]): Active
- inhibition (PC-9 [6]): Active
- Activity [9]: Non-Toxic
- inhibition (BaF3 [12]): Active
- inhibition (PC-9 [14]): Active
- inhibition (BaF3 [15]): Active
- inhibition (BaF3 [16]): Active
- inhibition (BaF3 [17]): Active
- inhibition (PC-9 [18]): Active
- Activity [19]: Non-Toxic
- inhibition (BaF3 [20]): Dose-Dependent Effect
- inhibition (BaF3 [21]): Dose-Dependent Effect
- Activity (NCI-H460): Active
- Activity (PC-9 [25]): Active
- inhibition (BaF3 [26]): Dose-Dependent Effect
- inhibition (BaF3 [27]): Active
- inhibition (PC-9 [28]): Active

Source: ChEMBL document CHEMBL5705906 (Nat Commun, 2017)
